The values below come from ChEMBL document CHEMBL4382237, “Design, Synthesis, and Biological Evaluation of 2-Nitroimidazopyrazin-one/-es with Antitubercular and Antiparasitic Activity” (J Med Chem, 2018).

The MIC is the lowest concentration that inhibits growth of the organism.

For one experiment, the system named is Entamoeba histolytica. Kind of experiment: Antiparasitic activity against Entamoeba histolytica HM-1:IMSS trophozoites after 24 to 48 hrs by CellTiter-Glo luminescent cell viability assay. Format: functional, organism-based. Put shortly:
(§1)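 Axenic trophozoites were kept in TYI-S-33 with penicillin (100 U/mL) and streptomycin (100 µg/mL) and harvested in log phase. 5000 parasites per well were exposed to a final 8-point two-fold series of 0.39–50 µM, from 10 mM DMSO stocks. Plates were incubated 24–48 h at 37 °C under anaerobic conditions. ATP luminescence viability was read in triplicate. Percent inhibition is given at the highest concentration tested.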
In general terms: Cellular ATP, detected with luciferase, serves as a proxy for viable cell number.

In experiment [1] the test system is Mycobacterium tuberculosis. Kind of experiment: Antibacterial activity against non-replicating Mycobacterium tuberculosis H37Rv after 5 days under hypoxic condition by resazurin dye-based fluorescence assay. The settings on record: 120 h. The format is functional. The method in brief: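 Same H37Rv inoculum (OD600 0.001, ~2 x 10^4 CFU/mL) in 7H9S with serially diluted compound. Plates held 5 days at 0.1% oxygen, then resazurin plus Tween-80 added.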

Experiment [2] deals with Trypanosoma brucei brucei. Kind of experiment: Antiparasitic activity against bloodstream form of Trypanosoma brucei brucei strain 427 assessed as inhibition of parasitic growth at 40 uM after 48 hrs by resazurin dye-based assay relative to control. The format is functional. The settings on record: strain 427, 48 h, read-out: GI. (Alamar Blue is a resazurin reagent that responds to reducing activity.)

A further experiment has as its system Giardia intestinalis. Kind of experiment: Antiparasitic activity against Giardia lamblia WB trophozoites assessed as inhibition of parasitic growth at 50 uM after 24 to 48 hrs by CellTiter-Glo luminescent cell viability assay relative to control. Format: functional. To be noted: Giardia duodenalis, read-out: GI. The method in brief:
as §1

Take `Cc1cn2cc([N+](=O)[O-])nc2c(OCCO)n1`: the IC50 in the experiment with Entamoeba histolytica (read-out: IC50) was more than 50 µM; with Entamoeba histolytica (read-out: pIC50 (converted)) it was more than 50.1 µM. Moreover, the MIC in experiment [1] was more than 32 µg/mL. Moreover, the inhibition of growth at 40 µM in experiment [2] stood at 56%. Further, the inhibition of growth at 50 µM in the experiment with Giardia intestinalis was 80%.
